These results are taken from ChEMBL document CHEMBL1926507, “Discovery of a new class of bicyclic substituted hydroxyphenylmethanones as 17β-hydroxysteroid dehydrogenase type 2 (17β-HSD2) inhibitors for the treatment of osteoporosis” (Eur J Med Chem, 2012).

For test [1], the target named is T1, 17-beta-hydroxysteroid dehydrogenase type 2 (Homo sapiens) (UniProt P37059).
T1 sequence (whole entry): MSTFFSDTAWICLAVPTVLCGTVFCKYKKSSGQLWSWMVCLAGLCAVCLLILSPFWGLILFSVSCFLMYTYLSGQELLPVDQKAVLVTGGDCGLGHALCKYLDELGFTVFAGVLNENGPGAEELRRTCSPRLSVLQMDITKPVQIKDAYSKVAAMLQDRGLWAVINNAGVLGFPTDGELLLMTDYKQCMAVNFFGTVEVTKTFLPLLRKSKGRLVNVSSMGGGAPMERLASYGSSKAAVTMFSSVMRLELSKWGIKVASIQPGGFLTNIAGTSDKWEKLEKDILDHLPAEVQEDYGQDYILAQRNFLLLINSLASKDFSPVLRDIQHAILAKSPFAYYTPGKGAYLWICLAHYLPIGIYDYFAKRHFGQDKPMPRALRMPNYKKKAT
The test is described as follows: Inhibition of human microsomal 17beta-HSD2 using [2,4,6,7-3H]E2 as substrate at 1 uM after 20 mins by radioflow detector. The method, boiled down:
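Microsomal fraction from human placenta incubated at 37 °C for 20 min with NAD+ (1500 µM), inhibitor and unlabeled plus [2,4,6,7-3H]-E2 (final 500 nM). Phosphate buffer 50 mM with 20% glycerol and 1 mM EDTA. Inhibitor stocks made in DMSO. Reaction stopped with HgCl2 and extracted with ether. E2 and E1 separated by HPLC with radioflow detection. Values are the mean of three determinations.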

Test [2] addresses T2, 17-beta-hydroxysteroid dehydrogenase type 1 (Homo sapiens, UniProt P14061).
T2 sequence (P14061 whole entry): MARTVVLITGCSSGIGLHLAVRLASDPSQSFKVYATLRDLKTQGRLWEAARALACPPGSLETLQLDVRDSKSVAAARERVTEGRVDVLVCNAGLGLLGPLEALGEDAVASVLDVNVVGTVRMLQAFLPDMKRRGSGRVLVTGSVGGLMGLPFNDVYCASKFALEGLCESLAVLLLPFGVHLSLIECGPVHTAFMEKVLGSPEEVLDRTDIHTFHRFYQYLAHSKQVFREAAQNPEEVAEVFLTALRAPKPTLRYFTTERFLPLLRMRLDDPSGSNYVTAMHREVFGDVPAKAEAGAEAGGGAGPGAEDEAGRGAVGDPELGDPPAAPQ
The test is described as follows: Inhibition of human cytosolic 17beta-HSD1 in cell-free system using [2,4,6,7-3H]E1 as substrate after 10 mins by radioflow detector.

The target in test [3] is T3, 17-beta-hydroxysteroid dehydrogenase type 1 (Homo sapiens) (UniProt P14061).
T3 sequence (whole entry): T2 sequence (P14061 whole entry)
As to the kind of experiment: Inhibition of human cytosolic 17beta-HSD1 using [2,4,6,7-3H]E1 as substrate at 1 uM after 10 mins by radioflow detector. The method, boiled down: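 Cytosolic fraction from human placenta incubated with NADH (500 µM), test compound and unlabeled plus [2,4,6,7-3H]-E1 (final 500 nM) for 10 min at 37 °C. Phosphate buffer 50 mM with 20% glycerol and 1 mM EDTA. Inhibitor stocks made in DMSO. Reaction stopped with HgCl2 and extracted with ether. Substrate and product separated by HPLC with radioflow detection. Values are the mean of three determinations.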

In test [4] the target is T4, 17-beta-hydroxysteroid dehydrogenase type 2 (Homo sapiens, UniProt P37059).
T4 sequence (P37059 whole entry): T1 sequence (whole entry)
The test is described as follows: Inhibition of human microsomal 17beta-HSD2 in cell-free system using [2,4,6,7-3H]E2 as substrate after 20 mins by radioflow detector.

For test [5], the species on record is Homo sapiens. The test is described as follows: Selectivity ratio of IC50 for human cytosolic 17beta-HSD1 to IC50 for human microsomal 17beta-HSD2. A digest of the protocol:
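Ratio calculated as IC50(17β-HSD1)/IC50(17β-HSD2). 17β-HSD1 was measured in placental cytosol with [3H]-E1 + E1 (500 nM) and NADH (0.5 mM). 17β-HSD2 was measured in placental microsomes with [3H]-E2 + E2 (500 nM) and NAD+ (1.5 mM). Each IC50 is the mean of three determinations.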

For test [6], the target named is T5, Estrogen receptor (Homo sapiens) (UniProt P03372).
T5 sequence (whole entry): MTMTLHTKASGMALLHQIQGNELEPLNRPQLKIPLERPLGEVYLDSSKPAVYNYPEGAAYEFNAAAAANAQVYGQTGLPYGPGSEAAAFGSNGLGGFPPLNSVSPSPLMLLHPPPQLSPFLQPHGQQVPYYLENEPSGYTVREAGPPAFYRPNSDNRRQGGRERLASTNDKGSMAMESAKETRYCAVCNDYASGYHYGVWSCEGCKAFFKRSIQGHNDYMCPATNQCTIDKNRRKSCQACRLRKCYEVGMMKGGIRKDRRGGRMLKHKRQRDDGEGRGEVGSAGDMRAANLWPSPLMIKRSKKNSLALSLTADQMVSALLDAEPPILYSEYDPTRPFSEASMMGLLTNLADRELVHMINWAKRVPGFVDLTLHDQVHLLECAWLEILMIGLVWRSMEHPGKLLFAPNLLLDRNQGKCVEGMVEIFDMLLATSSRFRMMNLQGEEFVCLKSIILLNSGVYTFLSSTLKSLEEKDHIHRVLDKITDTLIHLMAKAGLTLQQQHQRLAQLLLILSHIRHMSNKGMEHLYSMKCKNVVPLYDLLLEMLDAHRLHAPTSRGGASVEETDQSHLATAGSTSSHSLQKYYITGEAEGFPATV
As to the kind of experiment: Displacement of [3H]E2 from human recombinant ERalpha after 1 hr by liquid scintillation counting relative to estradiol. A digest of the protocol:
(§1)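 Recombinant human ERα or ERβ (0.25 pmol) incubated with [3H]-E2 (10 nM) and test compound for 1 h at room temperature, DMSO 5% final. Non-specific binding defined with diethylstilbestrol. Receptor-ligand complexes captured on hydroxyapatite, washed, resuspended in ethanol, and counted by liquid scintillation. IC50 for [3H]-E2 displacement taken from sigmoidal curves. RBA = IC50(E2)/IC50(compound) × 100, with unlabeled E2 as reference.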

The target of test [7] is Estrogen receptor beta (Homo sapiens) (UniProt Q92731). The test is described as follows: Displacement of [3H]E2 from human recombinant ERbeta after 1 hr by liquid scintillation counting relative to estradiol. The method, boiled down: as §1
Estrogen receptor beta (Homo sapiens), sequence (Q92731 whole entry): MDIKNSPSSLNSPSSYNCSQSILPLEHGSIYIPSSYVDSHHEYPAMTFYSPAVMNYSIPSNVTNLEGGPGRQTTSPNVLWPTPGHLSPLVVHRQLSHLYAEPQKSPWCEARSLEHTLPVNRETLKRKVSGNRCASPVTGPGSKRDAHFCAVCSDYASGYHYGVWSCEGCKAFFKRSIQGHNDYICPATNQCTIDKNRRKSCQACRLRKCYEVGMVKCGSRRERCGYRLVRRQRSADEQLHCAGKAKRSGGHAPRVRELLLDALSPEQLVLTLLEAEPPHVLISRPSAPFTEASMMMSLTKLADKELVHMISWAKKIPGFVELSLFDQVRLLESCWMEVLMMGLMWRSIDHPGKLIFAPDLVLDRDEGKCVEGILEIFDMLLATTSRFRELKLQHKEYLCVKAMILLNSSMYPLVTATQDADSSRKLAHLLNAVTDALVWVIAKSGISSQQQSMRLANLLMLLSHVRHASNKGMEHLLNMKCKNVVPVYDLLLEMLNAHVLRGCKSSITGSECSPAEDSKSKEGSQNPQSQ
(In general: Loss of bound radioactivity is the signal in a displacement assay; it reports binding, not function.)

The structures appear in SMILES notation. Some results are limits rather than exact numbers.

By inhibition is commonly meant the drop in the measured response relative to a control, in per cent. The low end stands for a response near the control, the high end for a response far below the control. A word on the IC50: it is the concentration at which inhibition is half-maximal. The low end stands for greater potency, the high end for weaker potency. For `Cc1cc(-c2cccc(C(=O)c3cccc(O)c3)c2)ccc1O`, the figures for the inhibition in test [1] and in test [3] were 77% and 50%, respectively. The IC50 in test [2] worked out at 475 nM; in test [4], 379 nM. Further, the Ratio IC50 in test [5] was 1.

`Cc1cc(-c2ccc(C(=O)c3cc(O)cc(F)c3)cc2)ccc1O`: the RBA in test [6] and in test [7] was less than 0.1% throughout. The inhibition in test [1] was 100%; in test [3] it was 84%. Further, the IC50 in test [2] amounted to 159 nM; in test [4] it was 31 nM. In addition, the Ratio IC50 in test [5] was determined as 5.

On to `O=C(c1ccc(F)c(O)c1)c1ccc(-c2ccc(O)c(Cl)c2)cn1`, for which the inhibition amounted to 87% in test [1] and 50% in test [3]. Further, the IC50 in test [2] stood at 1010 nM; in test [4], 153 nM. Besides, the Ratio IC50 in test [5] was 7.

Regarding `Cc1cc(-c2ccc(C(=O)c3cccc(O)c3)cc2)ccc1O`, the RBA in test [6] and in test [7] was less than 0.1% in each case. Besides, the inhibition in test [1] is 90%; in test [3] it was 58%. The figures for the IC50 in test [2] and in test [4] were 413 nM and 132 nM, respectively. Further, the Ratio IC50 in test [5] was 3.

Turning to `O=C(c1ccc(-c2ccc(O)cc2Cl)cc1)c1cccc(O)c1`, the inhibition in test [1] was found to be 80%; in test [3], 43%. Further, the values for the IC50 in test [2] and in test [4] were 1760 nM and 176 nM, respectively. The Ratio IC50 in test [5] is 11.

In the case of `O=C(c1ccc(-c2ccc(O)c(Cl)c2)cc1)c1ccc(F)c(O)c1`, the RBA in test [6] and in test [7] was less than 0.1% in each case. Also, the inhibition in test [1] worked out at 100%; in test [3], 95%. The IC50 came out at 53 nM in test [2] and 24 nM in test [4]. Also, the Ratio IC50 in test [5] came to 2.

For `O=C(c1cccc(O)c1)c1cccc(-c2ccc(O)cc2)n1`, the inhibition in test [1] was 16%; in test [3] it was less than 10%.

As for `Cc1cc(-c2cccc(C(=O)c3cc(O)cc(F)c3)n2)ccc1O`, the inhibition in test [1] is 57%; in test [3], less than 10%.

In the case of `O=C(c1cccc(O)c1)c1cccc(-c2ccc(O)c(Cl)c2)n1`, the inhibition in test [1] was 55%; in test [3], less than 10%. For the same compound, the figures for the IC50 in test [2] and in test [4] were 60600 nM and 752 nM, respectively. In addition, the Ratio IC50 in test [5] worked out at 81.

With `Cc1cc(-c2ccc(C(=O)c3cccc(O)c3)s2)ccc1O`, the Ratio IC50 in test [5] stood at 0.02.

For `O=C(c1ccc(-c2ccc(O)c(Cl)c2)cc1)c1cccc(O)c1`, the RBA in test [6] and in test [7] was less than 0.1% each time. The figures for the inhibition in test [1] and in test [3] were 92% and 66%, respectively. Further, the IC50 was found to be 571 nM in test [2] and 153 nM in test [4]. Besides, the Ratio IC50 in test [5] came to 4.

`Cc1cc(O)ccc1-c1cccc(C(=O)c2cccc(O)c2)n1`: the values for the inhibition in test [1] and in test [3] were 18% and less than 10%, respectively.

As to `O=C(c1cccc(O)c1)c1cccc(-c2cccc(O)c2)n1`, the inhibition in test [1] and in test [3] was less than 10% throughout.

Turning to `O=C(c1ccc(-c2ccc(O)c(F)c2)cc1)c1cccc(O)c1`, the inhibition in test [1] came out at 68%; in test [3] it was 26%. Further, the IC50 in test [2] came to 2430 nM; in test [4] it was 525 nM. Moreover, the Ratio IC50 in test [5] was 5.

Take `Cc1cc(-c2ccc(C(=O)c3ccc(F)c(F)c3)cc2)ccc1O`: the inhibition in test [1] came to 11%; in test [3], 16%.

In the case of `Cc1cc(-c2ccc(C(=O)c3cccc(O)c3)cn2)ccc1O`, the values for the inhibition in test [1] and in test [3] were 84% and 58%, respectively. Besides, the values for the half-maximal inhibitory concentration (IC50) in test [2] and in test [4] were 567 nM and 220 nM, respectively. In test [5], the Ratio IC50 amounted to 3.

Turning to `Cc1cc(-c2cccc(C(=O)c3ccc(C)c(O)c3)n2)ccc1O`, the values for the inhibition in test [1] and in test [3] were 28% and less than 10%, respectively.

Regarding `O=C(c1cccc(O)c1)c1cccc(-c2ccccc2O)n1`, the inhibition in test [1] and in test [3] was less than 10% in each case.

`O=C(c1cccc(O)c1)c1cccc(-c2ccc(O)c(F)c2)n1`: the inhibition was determined as 40% in test [1] and 47% in test [3].

For `Cc1cc(-c2ccc(C(=O)c3ccc(F)c(O)c3)cc2)ccc1O`, the RBA in test [6] and in test [7] was less than 0.1% throughout. Besides, the inhibition was 98% in test [1] and 79% in test [3]. For the same compound, the IC50 in test [2] was 289 nM; in test [4], 34 nM. Further, in test [5], the Ratio IC50 was 9.

For the compound `Cc1cc(-c2cccc(C(=O)c3cccc(O)c3)n2)ccc1O`, the inhibition in test [1] is 84%; in test [3], less than 10%.

On to `Cc1cc(-c2ccc(C(=O)c3ccc(F)c(O)c3)nc2)ccc1O`, for which the RBA in test [6] and in test [7] was less than 0.1% each time. The inhibition came out at 84% in test [1] and 47% in test [3]. The 50% inhibitory concentration (IC50) in test [2] was found to be 1270 nM; in test [4], 101 nM. In addition, the Ratio IC50 in test [5] amounted to 13.

Turning to `O=C(c1cccc(O)c1)c1cccc(-c2ccc(O)cc2F)n1`, the results for the inhibition in test [1] and in test [3] were 56% and 64%, respectively.

For the compound `Cc1cc(-c2cccc(C(=O)c3ccc(F)c(O)c3)n2)ccc1O`, the figures for the inhibition in test [1] and in test [3] were 62% and less than 10%, respectively. The half-maximal inhibitory concentration (IC50) in test [2] stood at 22400 nM; in test [4], 757 nM. In test [5], the Ratio IC50 came out at 30.

With `Cc1cc(-c2ccc(C(=O)c3cccc(O)c3)nc2)ccc1O`, the RBA in test [6] and in test [7] was less than 0.1% in each case. Besides, the inhibition in test [1] was determined as 73%; in test [3], 24%. In addition, the IC50 in test [2] was 5480 nM; in test [4], 260 nM. Also, the Ratio IC50 in test [5] was found to be 21.
